One data set has as its target Cannabinoid receptor 2 (Homo sapiens, UniProt P34972). As to the kind of experiment: Displacement of [3H]WIN-55212-2 from human CB2 receptor expressed in CHO-K1 cells by liquid scintillation counting. It is filed as cell-based.
Data set [1] can be described thus: Lipophilicity, log P of the compound. It is filed as physicochemical. The settings on record: octanol/water.
For data set [2], the target named is Cannabinoid receptor 2 (Mus musculus) (UniProt P47936). As to the kind of experiment: Agonist activity at mouse CB2 receptor expressed in HEK293 cells assessed as cAMP accumulation at 1 uM by radioimmunoassay. It counts as functional, cell-based. The essentials: (§1)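 Stably transfected HEK cells carrying mouse CB2. Rinse in HEPES buffer (15 min), preincubate with IBMX 10 mM (15 min), then incubate with IBMX ± isoproterenol 10 μM (15 min), all at 37 °C in a shaking bath. Cannabinoid is present in both the preincubation and the incubation.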
Cannabinoid receptor 2 (Mus musculus), sequence (P47936 whole entry): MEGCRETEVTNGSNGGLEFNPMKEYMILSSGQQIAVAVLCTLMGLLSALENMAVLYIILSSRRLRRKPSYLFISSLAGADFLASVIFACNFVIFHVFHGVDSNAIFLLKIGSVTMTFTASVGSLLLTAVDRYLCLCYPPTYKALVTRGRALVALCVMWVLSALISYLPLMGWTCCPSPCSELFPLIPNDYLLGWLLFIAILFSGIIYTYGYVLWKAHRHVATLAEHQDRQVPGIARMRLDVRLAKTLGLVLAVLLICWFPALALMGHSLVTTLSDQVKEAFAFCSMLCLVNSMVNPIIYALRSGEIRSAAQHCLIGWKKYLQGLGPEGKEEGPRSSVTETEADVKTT
For orientation: cAMP levels reflect the balance of adenylyl cyclase and phosphodiesterase activity.

The subject of data set [3] is Mus musculus. The data set is described as follows: Inhibition of WIN-55212-2-induced catalepsy in Swiss mouse at 20 mg/kg ip administered 30 mins before WIN-55212-2 challenge measured after 30 mins by ring catalepsy test. It counts as functional, organism-based. Set-up: dose 20 mg/kg. Summed up:
(§2)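 Mice dosed i.p. Ring test scored by a blinded observer as total time cataleptic during a 3-min observation.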

For data set [4], the system named is Mus musculus. The data set is described as follows: Effect on motor activity in Swiss mouse assessed as number of light beam interruptions projecting across each cage at 20 mg/kg, ip. Also on record: dose 20 mg/kg. It counts as functional, organism-based. The essentials: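 Male Swiss mice in the automated cages, dosed i.p. in saline/PEG-400/Tween-80 vehicle. Activity is counted as light-beam interruptions, recorded at the same time as feeding.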

In data set [5] the test system is Mus musculus. As to the kind of experiment: Inhibition of WIN-55212-2-induced hypothermia in Swiss mouse assessed as change in body temperature at 20 mg/kg ip administered 30 mins before WIN-55212-2 challenge. Set-up: dose 20 mg/kg. It is filed as functional, organism-based. Summed up: (§3)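 Mice dosed i.p. Rectal temperature taken with a digital probe and reported as change from baseline.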

For data set [6], the system named is Mus musculus. The data set is described as follows: Anorexic activity in Swiss mouse assessed as reduction of food intake at 5 mg/kg, ip administered 30 mins before dark onset after 24 hrs. It is filed as functional, organism-based. Set-up: dose 5 mg/kg. Summed up: (§4)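 Male Swiss mice (20-25 g) housed singly in automated feeding cages after 4 days of habituation. Dose i.p. in saline/10% PEG-400/10% Tween-80 before dark onset. Weight of food removed is logged continuously and expressed as food per kg body weight.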

The subject of data set [7] is Mus musculus. The data set is described as follows: Antianalgesic activity in Swiss mouse assessed as inhibition of (R)-methanandamide-induced analgesic effect at 20 mg/kg, ip administered 30 mins before (R)-methanandamide challenge measured for 45 mins by formalin planter test. It counts as functional, organism-based. Set-up: dose 20 mg/kg. The essentials: (§5)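 Formalin test in mice. Inject 10 μL of 5% formaldehyde (vehicle: saline/5% PEG-400/5% Tween-80) into the plantar paw, with (R)-methanandamide dissolved in the formalin. Give the antagonist i.p. 30 min before formalin. A blinded observer scores paw licking and biting for 45 min (phase I 0-15 min, phase II 15-45 min).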

Data set [8] addresses T1, Cannabinoid receptor 1 (Rattus norvegicus, UniProt P20272). The data set is described as follows: Displacement of [3H]WIN-55212-2 from CB1 receptor in rat cerebellar membrane by liquid scintillation counting. It counts as cell membranes, Cerebellum.
Data set [9] relates to Mus musculus. As to the kind of experiment: Anorexic activity in Swiss mouse assessed as reduction of food intake at 20 mg/kg, ip administered 30 mins before dark onset after 24 hrs. It is filed as functional, organism-based. Set-up: dose 20 mg/kg. Summed up:
as §4

Data set [10] has as its target Cannabinoid receptor 1 (Rattus norvegicus) (UniProt P20272). The data set is described as follows: Antagonist activity at CB1 receptor in rat cerebellar membrane by [35S]GTPgammaS binding assay. It counts as functional, cell membranes. The settings on record: Cerebellum. Summed up: (§6)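 Rat cerebellar membranes (20 μg) from freshly dissected cerebella. Incubate 90 min at 30 °C with 0.05 nM [35S]GTPγS and graded compound concentrations, in 20 mM Tris pH 7.4 with 5 mM MgCl2, 0.1 M NaCl, 30 μM GDP, adenosine deaminase, 0.02% BSA and PMSF. Run ± 10 μM WIN-55212-2. Stop by centrifugation at 4 °C, wash the pellet, and count by liquid scintillation.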
(In general: GTPγS resists hydrolysis and so accumulates on activated G proteins.)

The nature of data set [11]: Drug level in Swiss mouse white adipose tissue at 20 mg/kg, ip after 15 mins. It counts as ADME, organism-based. The settings on record: in vivo, 0.25 h. Also on record: dose 20 mg/kg, route intraperitoneal. Summed up: (§7)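 Mice dosed i.p. Blood and snap-frozen tissue are extracted in CH3OH:CHCl3:H2O and analysed by LC/MS on a cyano column with a water/methanol gradient containing acetic acid and ammonium acetate, at 0.4 mL/min.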

The target of data set [12] is T1, Cannabinoid receptor 1. The data set is described as follows: Antagonist activity at CB1 receptor in rat cerebellar membrane assessed as inhibition of WIN-55212-2-induced [35S]GTPgammaS binding by liquid scintillation counting. It counts as functional, cell membranes, Cerebellum. The essentials: as §6
Data set [13] has as its system Mus musculus. The data set is described as follows: Antiobesity activity in ob/ob mouse assessed as reduction of body weight gain at 20 mg/kg, ip once daily for 2 weeks. It is filed as functional, organism-based. Set-up: dose 20 mg/kg.
Data set [14] in a line: Plasma concentration in Swiss mouse at 20 mg/kg, ip after 30 mins. It is filed as ADME, organism-based. Also on record: dose 20 mg/kg, route intraperitoneal. The settings on record: read-out: Cmax. Summed up: as §7
The target in data set [15] is Cannabinoid receptor 2 (Mus musculus) (UniProt P47936). As to the kind of experiment: Agonist activity at mouse CB2 receptor expressed in HEK293 cells assessed as inhibition of isoproterenol-induced cAMP accumulation at 1 uM by radioimmunoassay. It counts as functional, cell-based. The essentials:
as §1

For data set [16], the system named is Mus musculus. The data set is described as follows: Inhibition of WIN-55212-2-induced catalepsy in Swiss mouse at 5 mg/kg ip administered 30 mins before WIN-55212-2 challenge measured after 30 mins by ring catalepsy test. It is filed as functional, organism-based. Set-up: dose 5 mg/kg. The essentials:
as §2

Data set [17] relates to Mus musculus. As to the kind of experiment: Antiobesity activity in ob/ob mouse assessed as reduction of food intake at 20 mg/kg, ip once daily for 2 weeks. Set-up: dose 20 mg/kg. It counts as functional, organism-based.
The subject of data set [18] is Mus musculus. As to the kind of experiment: Inhibition of WIN-55212-2-induced hypothermia in Swiss mouse assessed as change in body temperature at 2 mg/kg ip administered 30 mins before WIN-55212-2 challenge. Set-up: dose 2 mg/kg. It is filed as functional, organism-based. The essentials: as §3
Data set [19] relates to Mus musculus. As to the kind of experiment: Antianalgesic activity in Swiss mouse assessed as inhibition of (R)-methanandamide-induced analgesic effect at 2 mg/kg, ip administered 30 mins before (R)-methanandamide challenge measured for 45 mins by formalin planter test. Set-up: dose 2 mg/kg. It counts as functional, organism-based. The essentials:
as §5

Calls of active or inactive are those of the source. The rule behind the calls is not given here. A value given as a limit tells only on which side of the number the result lay.

T1 sequence (P20272 whole entry): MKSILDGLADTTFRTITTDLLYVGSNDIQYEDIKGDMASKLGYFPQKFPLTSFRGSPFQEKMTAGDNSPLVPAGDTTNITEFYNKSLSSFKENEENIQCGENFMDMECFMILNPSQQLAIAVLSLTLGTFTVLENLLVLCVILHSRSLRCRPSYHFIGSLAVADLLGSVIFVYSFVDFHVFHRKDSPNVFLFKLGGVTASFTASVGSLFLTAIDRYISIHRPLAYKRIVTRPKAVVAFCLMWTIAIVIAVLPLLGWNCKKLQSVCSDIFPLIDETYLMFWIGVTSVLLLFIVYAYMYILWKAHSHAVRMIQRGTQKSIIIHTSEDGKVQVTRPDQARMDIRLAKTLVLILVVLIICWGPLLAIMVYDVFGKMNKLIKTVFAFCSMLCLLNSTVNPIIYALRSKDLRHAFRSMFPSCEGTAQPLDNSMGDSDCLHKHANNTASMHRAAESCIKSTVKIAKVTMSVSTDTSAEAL
Cannabinoid receptor 2, sequence (P34972 whole entry): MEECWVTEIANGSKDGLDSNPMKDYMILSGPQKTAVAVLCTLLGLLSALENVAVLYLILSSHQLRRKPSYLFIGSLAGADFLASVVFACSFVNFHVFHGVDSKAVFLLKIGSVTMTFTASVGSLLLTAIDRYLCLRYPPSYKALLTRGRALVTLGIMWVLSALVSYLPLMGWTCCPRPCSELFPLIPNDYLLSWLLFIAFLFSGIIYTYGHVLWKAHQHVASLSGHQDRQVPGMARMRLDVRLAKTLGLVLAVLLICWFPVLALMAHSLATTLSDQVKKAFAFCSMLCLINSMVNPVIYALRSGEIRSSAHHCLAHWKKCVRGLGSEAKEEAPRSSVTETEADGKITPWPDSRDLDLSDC
Cannabinoid receptor 1 (Rattus norvegicus), sequence (P20272 whole entry): as the sequence (P20272 whole entry) above

Consider `Cc1c(C(=O)c2ccccc2)c(N)c(-c2ccccc2)n1Cc1ccc(Cl)cc1`, for which the figures for the IC50 on Cannabinoid receptor 2 and at Cannabinoid receptor 1 [8] were 0.041 µM and 0.313 µM, respectively. Further, the logP (commonly a log measure of how a compound divides between an organic and an aqueous phase) in data set [1] worked out at 6.39. Also, the Activity in [2] is 5.9 pmol; in data set [15], 14.3 pmol. The outcome (with Mus musculus [3]; with Mus musculus [4]; in the data set on Mus musculus [5]; with Mus musculus [6]; in the data set with Mus musculus [9]; in data set [10]) was inactive. The outcome in the data set on Mus musculus [7] and in the data set with Mus musculus [13] was Active. In [11], this molecule gave a Cmax of 42 nmol/g. The EC50 (commonly the concentration at which the effect is half-maximal) at Cannabinoid receptor 1 [12] came out at 4.9 µM. The concentration at 0.5 h in [14] was 596 nM.

Regarding `Cc1c(C(=O)NN2CCCCC2)cc(-c2ccccc2)n1Cc1ccc(Cl)cc1`, the IC50 on Cannabinoid receptor 2 and on Cannabinoid receptor 1 [8] was above 1 µM each time.

Consider `Cc1c(C(=O)NN2CCCCC2)nn(-c2ccc(Cl)cc2Cl)c1-c1ccc(Cl)cc1`, for which the result in the data set on Mus musculus [16], in the data set on Mus musculus [17], with Mus musculus [18] and in the data set with Mus musculus [19] was Active.

Take `Cc1c(C(=O)NC2C3CC4CC(C3)CC2C4)cc(-c2ccccc2)n1Cc1ccc(Cl)cc1` (configuration not stated): the results for the IC50 on Cannabinoid receptor 2 and on Cannabinoid receptor 1 [8] were 0.011 µM and 0.07 µM, respectively.

As to `Cc1[nH]c(-c2ccccc2)c(N)c1C(=O)c1ccccc1`, the IC50 at Cannabinoid receptor 2 and on Cannabinoid receptor 1 [8] was above 1 µM each time.

Regarding `Cc1c(C(=O)c2ccccc2)cc(-c2ccccc2)n1Cc1ccc(Cl)cc1`, the results for the IC50 on Cannabinoid receptor 2 and on Cannabinoid receptor 1 [8] were 0.498 µM and above 1 µM, respectively.

`Cc1c(C(=O)NC2C3CC4CC(C3)CC2C4)c(Br)c(-c2ccccc2)n1Cc1ccc(Cl)cc1` (configuration not stated): the 50% inhibitory concentration (IC50) (in general, the concentration at which inhibition is half-maximal) at Cannabinoid receptor 2 was 0.123 µM; at Cannabinoid receptor 1 [8] it was above 1 µM.

As for `Cc1c(C(=O)NC2CC3CCC2C3)cc(-c2ccccc2)n1Cc1ccc(Cl)cc1` (configuration not stated), the IC50 on Cannabinoid receptor 2 was 0.42 µM; on Cannabinoid receptor 1 [8] it was above 1 µM.

The record behind these values is ChEMBL document CHEMBL1143356, “Synthesis and characterization of a peripherally restricted CB1 cannabinoid antagonist, URB447, that reduces feeding and body-weight gain in mice” (Bioorg Med Chem Lett, 2009).
